Reference: ChEMBL document CHEMBL4011655, “Conformation-Based Design and Synthesis of Apratoxin A Mimetics Modified at the α,β-Unsaturated Thiazoline Moiety” (J Med Chem, 2017)

Tests used:
HCT-116 [1] = assay: Cytotoxicity against human HCT116 cells assessed as reduction in cell viability after 48 hrs by WST8 assay; format: functional, cell-based; conditions: HCT-116, 48 h
Summary of the method: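 HCT-116 cells grown in RPMI 1640 with 10% FBS and penicillin/streptomycin, plated near-confluent at 5 × 10^3 cells/well and left 24 h at 37 °C, 5% CO2. Compounds (DMSO stocks 0.01–100 μM) added to give final 0.1–1000 nM, 1% DMSO vehicle. After 48 h, WST-8 added for 2 h, absorbance read at 450 nm (reference 595 nm), vehicle taken as 100%. IC50 by probit analysis; three independent experiments.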

HCT-116 [2] = assay: Growth inhibition of human HCT116 cells after 72 hrs by Cell-Titer Glo assay; format: functional; conditions: HCT-116, 72 h
Summary of the method: (§1)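 Cells seeded in 384-well plates at 1–3 × 10^3 cells/well and grown 24 h at 37 °C, 5% CO2. Compounds added at final 0.03 nM to 1 μM (10-point), DMSO vehicle at most 0.25%.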

BXPC-3 = assay: Growth inhibition of human BxPC3 cells after 72 hrs by Cell-Titer Glo assay; format: functional; conditions: BXPC-3, 72 h; summary of the method: as §1
A549 = assay: Growth inhibition of human A549 cells after 72 hrs by Cell-Titer Glo assay; format: functional; conditions: A549, 72 h; summary of the method: as §1
Huh-7 = assay: Growth inhibition of human HuH7 cells after 72 hrs by Cell-Titer Glo assay; format: functional; conditions: Huh-7, 72 h; summary of the method: as §1
MKN-74 = assay: Growth inhibition of human MKN74 cells after 72 hrs by Cell-Titer Glo assay; format: functional; conditions: MKN-74, 72 h; summary of the method: as §1
U-87 MG = assay: Growth inhibition of human U87MG cells after 72 hrs by Cell-Titer Glo assay; format: functional, U-87MG ATCC; summary of the method: as §1
SK-OV-3 = assay: Growth inhibition of human SKOV3 cells after 72 hrs by Cell-Titer Glo assay; format: functional; conditions: SK-OV-3, 72 h; summary of the method: as §1
[3] = Growth inhibition of human HEC6 cells after 72 hrs by Cell-Titer Glo assay; format: functional; conditions: HEC-6, 72 h; summary of the method: as §1
786-0 = assay: Growth inhibition of human 786-O cells after 72 hrs by Cell-Titer Glo assay; format: functional; conditions: 786-0, 72 h; summary of the method: as §1
MCF7 = assay: Growth inhibition of human MCF7 cells after 72 hrs by Cell-Titer Glo assay; format: functional; conditions: MCF7, 72 h; summary of the method: as §1
[4] = Drug metabolism in mouse liver microsomes after 35 mins in presence of NADPH by LC-MS/MS analysis; format: ADME, microsome; conditions: read-out: Drug metabolism
Summary of the method: (§2)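 Pooled liver microsomes at 0.1 mg/mL protein with 3.25 mmol/L β-NADPH in 125 mmol/L phosphate buffer. Compound at 100 nmol/L, added in CH3CN. Incubated 37 °C for 35 min, stopped with methanol, held at −20 °C for 30 min, then centrifuged. Parent compound loss measured by LC-MS/MS; duplicate incubations.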

[5] = Drug metabolism in human liver microsomes after 35 mins in presence of NADPH by LC-MS/MS analysis; format: ADME, microsome; conditions: read-out: Drug metabolism; summary of the method: as §2

## CC[C@H](C)[C@H]1C(=O)N2CCC[C@H]2C(=O)O[C@H](C(C)(C)C)C[C@@H](C)C[C@H](O)[C@H](C)C(=O)NCCCC(=O)N[C@@H](Cc2ccc(OC)cc2)C(=O)N(C)[C@@H](C)C(=O)N1C
HCT-116 [1]
  IC50: 2600 nM

## CC[C@H](C)[C@H]1C(=O)N2CCC[C@H]2C(=O)O[C@H](C(C)(C)C)C[C@@H](C)C[C@H](O)[C@H](C)C(=O)N2CCC(CC2)C(=O)N[C@@H](Cc2ccc(OC)cc2)C(=O)N(C)[C@@H](Cc2ccccc2)C(=O)N1C
HCT-116 [1]
  IC50: 1600 nM

## COc1ccc(C[C@@H]2NC(=O)C3CCN(CC3)C(=O)[C@@H](C)[C@@H](O)C[C@H](C)C[C@@H](C(C)(C)C)OC(=O)[C@@H]3CCCN3C(=O)[C@H](Cc3ccccc3)N(C)C(=O)[C@H](C)N(C)C2=O)cc1
HCT-116 [1]
  IC50: 710 nM

## CC[C@H](C)[C@H]1C(=O)N2CCC[C@H]2C(=O)O[C@H](C(C)(C)C)C[C@@H](C)C[C@H](O)[C@H](C)C(=O)N(C)CCCC(=O)N[C@@H](Cc2ccc(OC)cc2)C(=O)N(C)[C@@H](C)C(=O)N1C
HCT-116 [1]
  IC50: 340 nM

## CC[C@H](C)[C@H]1C(=O)N2CCC[C@H]2C(=O)O[C@H](C(C)(C)C)C[C@@H](C)C[C@H](O)[C@H](C)C(=O)NCCC(=O)N[C@@H](Cc2ccc(OC)cc2)C(=O)N(C)[C@@H](C)C(=O)N1C
HCT-116 [1]
  IC50: 3400 nM

## CC[C@H](C)[C@H]1C(=O)N2CCC[C@H]2C(=O)O[C@H](C(C)(C)C)C[C@@H](C)C[C@H](O)[C@H](C)C(=O)N2CCC(CC2)C(=O)N[C@@H](Cc2ccc(OC)cc2)C(=O)N(C)CC(=O)N1C
HCT-116 [1]
  IC50: 850 nM

## CC[C@H](C)[C@H]1C(=O)N2CCC[C@H]2C(=O)O[C@H](C(C)(C)C)C[C@@H](C)C[C@H](O)[C@H](C)C(=O)N2CCC(CC2)C(=O)N[C@@H](Cc2ccc(Cl)cc2)C(=O)N(C)[C@@H](C)C(=O)N1C
HCT-116 [1]
  IC50: 69 nM
HCT-116 [2]
  GI50: 210 nM
BXPC-3
  GI50: 80 nM
A549
  GI50: 190 nM
Huh-7
  GI50: 180 nM
MKN-74
  GI50: 200 nM
U-87 MG
  GI50: 320 nM
SK-OV-3
  GI50: 410 nM
[3]
  GI50: 480 nM
786-0
  GI50: > 1000 nM
MCF7
  GI50: > 1000 nM

## CC[C@H](C)[C@H]1C(=O)N2CCC[C@H]2C(=O)O[C@H](C(C)(C)C)C[C@@H](C)C[C@H](O)[C@H](C)C(=O)N2CCC(CC2)C(=O)N[C@@H](Cc2ccc(-c3ccccc3)cc2)C(=O)N(C)[C@@H](C)C(=O)N1C
HCT-116 [1]
  IC50: 1.1 nM
HCT-116 [2]
  GI50: 11 nM
BXPC-3
  GI50: 4 nM
A549
  GI50: 6.3 nM
Huh-7
  GI50: 6.8 nM
MKN-74
  GI50: 8 nM
U-87 MG
  GI50: 12 nM
SK-OV-3
  GI50: 18 nM
[3]
  GI50: 23 nM
786-0
  GI50: 120 nM
MCF7
  GI50: > 1000 nM
[4]
  metabolised at 35 min: 84%
[5]
  metabolised at 35 min: 85%

## CC[C@H](C)[C@H]1C(=O)N2CCC[C@H]2C(=O)O[C@H](C(C)(C)C)C[C@@H](C)C[C@H](O)[C@H](C)C(=O)N2CCC(CC2)C(=O)N[C@@H](Cc2ccc(OC)cc2)C(=O)N(C)[C@@H](CC(C)C)C(=O)N1C
HCT-116 [1]
  IC50: 360 nM

## CC[C@H](C)[C@H]1C(=O)N2CCC[C@H]2C(=O)O[C@H](C(C)(C)C)C[C@@H](C)C[C@H](O)[C@H](C)C2=N[C@@H](/C=C(\C)C(=O)N[C@@H](Cc3ccc(OC)cc3)C(=O)N(C)[C@@H](C)C(=O)N1C)CS2 [APRATOXIN A]
HCT-116 [1]
  IC50: 2.8 nM
HCT-116 [2]
  GI50: 11 nM
BXPC-3
  GI50: 4.9 nM
A549
  GI50: 6.4 nM
Huh-7
  GI50: 7.2 nM
MKN-74
  GI50: 9.7 nM
U-87 MG
  GI50: 18 nM
SK-OV-3
  GI50: 31 nM
[3]
  GI50: 39 nM
786-0
  GI50: 41 nM
MCF7
  GI50: > 1000 nM

## CO[C@@]12[C@H](COC(N)=O)C3=C(C(=O)C(C)=C(N)C3=O)N1C[C@@H]1N[C@@H]12 [MITOMYCIN]
HCT-116 [2]
  GI50: 200 nM
BXPC-3
  GI50: 380 nM
A549
  GI50: 80 nM
Huh-7
  GI50: 2000 nM
MKN-74
  GI50: 1700 nM
U-87 MG
  GI50: 1800 nM
SK-OV-3
  GI50: 100 nM
[3]
  GI50: 1400 nM
786-0
  GI50: 210 nM
MCF7
  GI50: 2500 nM

## COc1ccc(C[C@@H]2NC(=O)C3CCN(CC3)C(=O)[C@@H](C)[C@@H](O)C[C@H](C)C[C@@H](C(C)(C)C)OC(=O)[C@@H]3CCCN3C(=O)[C@H](C(C)C)N(C)C(=O)[C@H](C)N(C)C2=O)cc1
HCT-116 [1]
  IC50: 130 nM

## CC[C@H](C)[C@H]1C(=O)N2CCC[C@H]2C(=O)O[C@H](C(C)(C)C)C[C@@H](C)C[C@H](O)[C@H](C)C(=O)N2CCC(CC2)C(=O)N[C@@H](Cc2ccc(OC)cc2)C(=O)N(C)[C@@H](C)C(=O)N1C
HCT-116 [1]
  IC50: 120 nM

## CC[C@H](C)[C@H]1C(=O)N2CCC[C@H]2C(=O)O[C@H](C(C)(C)C)C[C@@H](C)C[C@H](O)[C@H](C)C(=O)N(C)CCC(=O)N[C@@H](Cc2ccc(OC)cc2)C(=O)N(C)[C@@H](C)C(=O)N1C
HCT-116 [1]
  IC50: 3100 nM

## COc1ccc(C[C@@H]2NC(=O)C3CCN(CC3)C(=O)[C@@H](C)[C@@H](O)C[C@H](C)C[C@@H](C(C)(C)C)OC(=O)[C@@H]3CCCN3C(=O)[C@H](C)N(C)C(=O)[C@H](C)N(C)C2=O)cc1
HCT-116 [1]
  IC50: 7500 nM

## CC[C@H](C)[C@H]1C(=O)N2CCC[C@H]2C(=O)O[C@H](C(C)(C)C)C[C@@H](C)C[C@H](O)[C@H](C)C(=O)NCc2cccc(c2)C(=O)N[C@@H](Cc2ccc(OC)cc2)C(=O)N(C)[C@@H](C)C(=O)N1C
HCT-116 [1]
  IC50: 820 nM

## CC[C@H](C)[C@H]1C(=O)N2CCC[C@H]2C(=O)O[C@H](C(C)(C)C)C[C@@H](C)C[C@H](O)[C@H](C)C(=O)N(C)Cc2cccc(c2)C(=O)N[C@@H](Cc2ccc(OC)cc2)C(=O)N(C)[C@@H](C)C(=O)N1C
HCT-116 [1]
  IC50: 220 nM

## CC[C@H](C)[C@H]1C(=O)N2CCC[C@H]2C(=O)O[C@H](C(C)(C)C)C[C@@H](C)C[C@H](O)[C@H](C)C(=O)N2CCC(CC2)C(=O)N[C@@H](Cc2ccccc2)C(=O)N(C)[C@@H](C)C(=O)N1C
HCT-116 [1]
  IC50: 490 nM
